Hits are enriched below; roughly 2.6% of the tested compounds scored in any of these assays.
miR-122 sensor = blocks miR-122 activity in Huh7 sensor cells. AID 602342. Huh7 miR-122 Renilla luciferase sensor, 48 h; neutral wells = 0, positive control = 100. actives 0.3% (n = 340,000). activation (reporter increase), % at 12.5 µM;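 active means mean replicate activation score at least 90 and every replicate individually at or above 90; inconclusive means only one of the two criteria met; inactive means neither criterion met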;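 further: higher luciferase means less miR-122 activity so hits act as miR-122 inhibitors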
Vif imaging = blocks HIV Vif function; HEK293T cells, Vif self-association by quenched fluorescence, imaging, 24 h; inhibition, % at 7.49 µM; actives 0.35% (n = 340,000); AID 602346; in the data active means inhibition above about 50%, passing the limit was not always enough; inconclusive means no clear call, values can overlap the other calls; inactive means below about 31%
FN deposit inh = fibronectin deposition inhibition | inhibition, % at 12.6 µM | AH1F fibroblasts, Alexa488-fibronectin deposition fluorescence, overnight | actives 0.086% (n = 350,000);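 active means mean inhibition across replicates of 30% or more, regardless of how many single replicates reach that level; inconclusive means mean under 30% yet at least half of replicates reach 30%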;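 further: positive control wells lacked labelled fibronectin entirely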
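Assay system: AH1F fibroblasts assembling fluorescent fibronectin matrix; Amount: 10000 AH1F cells per well; Buffer or medium: DMEM, 2% serum; Probe or stimulus: Alexa488-fibronectin, 24 nM final in well; Doses: single compound dose, delivered by pin transfer; Incubation: 1 h adhesion, overnight exposure; Measured by: fluorescence 485/525 nm; Read-out: fibronectin deposition inhibition.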
S100A4 inh HTS = blocks human S100A4 binding to myosin IIA peptide; inhibition, % at 10.7 µM; P26447; S100A4/TAMRA-MyoIIA peptide fluorescence polarization; actives 0.14% (n = 360,000); AID 652163;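 active means mean inhibition of at least 70% across replicates, with every replicate also reaching that level; inconclusive means mean inhibition reaches 70% but some replicates fall short; inactive means mean inhibition below 70%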
Target sequence (P26447 whole entry, looked up): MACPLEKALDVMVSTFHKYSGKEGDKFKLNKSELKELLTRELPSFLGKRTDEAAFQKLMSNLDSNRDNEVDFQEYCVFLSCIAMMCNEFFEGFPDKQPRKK
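Material: S100A4 monomer (human). Medium: Calcium-containing HEPES buffer, pH 7.2. Probe or stimulus: labelled myosin peptide probe, 5 nM. Compound dosing: one concentration per compound. Timing: polarization read 5 min after assay mix addition, stable 5–60 min. Benchmarks: DMSO as neutral control, TFP as positive control.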
HIV Env fusion = blocks HIV Env-driven cell-cell fusion. HeLa-JRFL Env/CEM21 cell fusion, luciferase. actives 1.1% (n = 360,000). inhibition, % at 12.3 µM;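 active means mean replicate inhibition score of at least 50 and every replicate individually at or above 50; inconclusive means only one of the two criteria met; inactive means mean below 50 and not all replicates reaching 50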;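 further: 0% = plate neutral controls and 100% = maraviroc near 300 nM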
Ecoli rRNA inh = inhibitors of bacterial rRNA selective over humanized ribosomes | E. coli WT GFP vs humanized-ribosome RFP mutants, fluorescence, 24 h; stronger effect = lower value; DMSO median 0, no signal -100 | GFP signal change (wild-type ribosome), % (no concentration beside the values) | actives 1.6% (n = 350,000);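 active means significant combined selectivity score with lowered wild-type GFP, culture density cut under 30%, mutant RFP and density less affected; inactive means any of these conditions unmet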
* = called active by the depositor; ? = inconclusive; · = not tested or not shown; ! = not active in a repeat; [ ] = another dose, or the depositor's remark.

SMILES | miR-122 sensor | Vif imaging | FN deposit inh | S100A4 inh HTS | HIV Env fusion | Ecoli rRNA inh
CC=Cc1ccc2n(c1=O)C[C@H]1[C@H](CO)[C@@H](C(=O)NCC3CC3)[C@@H]2N1Cc1cccnc1 (mixture of isomers) | 36[16.7 µM] | · | · | 122* | · | -1
O=C(NC1CCCC1)C1C(c2ccc(C(F)(F)F)cc2)=Nc2ccccc2N1C(=O)c1cccc(C(F)(F)F)c1 (stereo unspecified) | · | · | -6 | -3 | 27 | ·
Cc1cccc(/C=N/NC(=O)Cc2cccs2)c1 | -3 | 0 | -2 | -6 | 2 | -19*
Cc1ccc(S(=O)(=O)N2CCOCC2)cc1NC(=O)c1cc2c(s1)CCC2 | -15 | -1 | 0 | · | -11 | ·
COc1ccc(S(=O)(=O)N(C)C[C@H]2Oc3ccc(N(C)C)cc3C(=O)N([C@H](C)CO)C[C@@H]2C)cc1 | 112*[16.7 µM] | · | · | 2 | 14[16.7 µM] | -7
C[C@H]1CCCCO[C@H](CN(C)Cc2ccncc2)[C@@H](C)CN([C@@H](C)CO)C(=O)c2cc(NC(=O)Nc3ccc(F)cc3)ccc2O1 | 0[16.7 µM] | · | -8 | · | 10[16.7 µM] | -3
C[C@@H]1CN([C@@H](C)CO)C(=O)CCCn2cc(nn2)CO[C@H]1CN(C)CC1CCCCC1 | 4[16.7 µM] | · | -24 | -3 | -14[16.7 µM] | 4
O=C(c1ccc(=O)[nH]c1)N(Cc1cccs1)C1(C(=O)NC2CCCC2)CCCCC1 | · | 5 | -3 | · | 25 | ·
Cc1onc(-c2ccccc2)c1C(=O)NNC(=S)NC(=O)c1ccc2c(c1)OCO2 | · | 31 | 0 | -3 | 0 | -40*
O=c1c(Cl)c(Nc2cccc(Cl)c2)cnn1-c1nc2ccccc2s1 | · | -10 | -3 | · | -119 | ·
Cc1ccc(C2NC(=O)c3[nH]nc(-c4ccccc4)c32)cc1 (stereo unspecified) | · | · | 6 | -3 | -23 | -19*
OC(CNc1nc(C(F)(F)F)nc2ccccc12)c1ccccc1 (stereo unspecified) | 14 | -11 | 2 | -1 | 58* | -49
CN=c1scc(-c2cccs2)n1/N=C/c1ccc(O)c(O)c1O | · | -1 | -15 | -6 | -253 | -13
COc1ccc(NC(=O)C(=O)NCC2CCCN2S(=O)(=O)c2cccs2)cc1 (stereo unspecified) | 21 | 1 | 12 | 43 | 83* | 8
COc1ccc(S(=O)(=O)N2CCCc3nc(C)c(C)cc32)cc1 | · | · | 5 | 1 | 7 | -15*
CN(C)c1cc[n+](Cc2c(Cl)cccc2Cl)cc1 | -3 | 3 | 2 | · | 58* | ·
CC(=O)N1CCSc2ccc(S(=O)(=O)Nc3cccc(C)c3)cc21 | 81 | -10 | -5 | -1 | 8 | -23*
Cc1noc(C)c1S(=O)(=O)N(C)C[C@H]1OCCCC[C@H](C)Oc2ccc(NC(=O)Nc3ccccc3)cc2C(=O)N([C@@H](C)CO)C[C@@H]1C | 8[16.7 µM] | · | -2 | 27 | 65*[16.7 µM] | -1
COc1cccc(C(=O)OCn2nnc3ccccc3c2=O)c1 | 2 | 13 | · | 0 | · | -22*
CC(C)c1cn(CC[C@@H]2CC[C@H](NC(=O)C3CCCC3)[C@H](CO)O2)nn1 | 0[16.7 µM] | · | -14 | -6 | 2[16.7 µM] | 1
CC(C)CC#Cc1ccc2c(c1)O[C@H](CN(C)C(=O)c1cnccn1)[C@@H](C)CN([C@H](C)CO)S2(=O)=O | 21[16.7 µM] | · | · | -10 | · | -2
Cc1cc(C)c2c(N)c3ccccc3nc2n1 | 10 | -22 | 1 | · | -222 | ·
Cc1ccc(-c2nc3cc(NC(=O)C(C)C)ccc3o2)cc1 | -4 | -4 | · | · | · | ·
Cc1ccc(S(=O)(=O)NNC(=O)Nc2ccc([N+](=O)[O-])cc2)c(C)c1 | -3 | · | -6 | -7 | -1 | -23*
O=C(NCc1ccco1)c1nc2ccccc2s1 | · | -6 | · | · | · | ·
C[C@@H]1CCCCO[C@H](CN(C)Cc2ccc(C(F)(F)F)cc2)[C@@H](C)CN([C@@H](C)CO)C(=O)c2cc(NS(=O)(=O)c3cn(C)cn3)ccc2O1 | 2[16.7 µM] | · | · | -5 | -168[16.7 µM] | -1
COC(=O)c1cc2c(c3c4cc(OC)ccc4n(S(=O)(=O)c4ccccc4)c13)C(=O)N(Cc1ccc(C(F)(F)F)cc1)C2 | · | · | 4 | 1 | 96* | 5
COc1ccc2c3c([nH]c2c1)[C@H](CO)N(C(=O)C1CC1)CC31CN(C(=O)NC(C)C)C1 | · | · | · | -1 | · | 5
